Assay results: ChEMBL document CHEMBL1154883, “Synthesis of highly functionalized barbituric acids and study of their interactions with p-glycoprotein and Mg2+--potential candidates for multi drug resistance modulation” (Eur J Med Chem, 2010)

Experiments:
[1] = tested on: DC3F/ADR; test: Binding affinity to p-glycoprotein in chinese hamster DC3F/ADR cells assessed as increase in basal activity at 0.5 uM after 30 mins by spectrophotometric method relative to control; type: cell-based; settings: Cricetulus griseus
How it was run: (§1)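 P-gp membrane vesicles from resistant DC-3F/ADX cells; basal MgATP hydrolysis tracked by PK/LDH-coupled NADH depletion (PEP, NADH) at 340 nm, with non-specific ATPase inhibitor in basal wells. Plate preincubated 30 min at 37 °C; vesicles 5 min, compound 5 min, then MgATP 20 min at 37 °C; read, re-read after 20 min. Triplicate; ≥30% basal change taken as interaction.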

[2] = tested on: DC3F/ADR; test: Binding affinity to p-glycoprotein in chinese hamster DC3F/ADR cells assessed as increase in basal activity at 5 uM after 30 mins by spectrophotometric method relative to control; type: cell-based; settings: Cricetulus griseus; how it was run: as §1
[3] = Binding affinity to Mg2+ ion in HEPES buffer at pH 7.2; type: physicochemical
[4] = tested on: DC3F/ADR; test: Binding affinity to p-glycoprotein in chinese hamster DC3F/ADR cells assessed as increase in basal activity at 0.05 uM after 30 mins by spectrophotometric method relative to control; type: cell-based; settings: Cricetulus griseus; how it was run: as §1

Row | Compound | Activity [1] [%] | Activity [2] [%] | Ka [3] | Activity [4] [%]
1 | CN1C(=O)C(=C(Nc2ccccc2N)c2ccccc2)C(=O)N(C)C1=O | 144 | 135 | 2.41 ×10⁴ /M | 42
2 | CN1C(=O)C(=CNc2ccccc2C(=O)O)C(=O)N(C)C1=O | 83 | 100 | 3.6 ×10⁶ /M | 35
3 | CN1C(=O)C(=C(/C=C/c2ccccc2)Nc2ccccc2N)C(=O)N(C)C1=O | 112 | 133 | 2.7 ×10⁴ /M | 44
4 | CN1C(=O)C(=CNc2cccc(N)n2)C(=O)N(C)C1=O | 81 | 92 | 2.57 ×10⁵ /M | 44
5 | CN1C(=O)C(=CNc2cc(C(=O)O)ccc2C(=O)O)C(=O)N(C)C1=O | 80 | 146 | 7.46 ×10⁵ /M | 57
6 | CN1C(=O)C(=CNNc2ccccc2)C(=O)N(C)C1=O | 97 | 168 | 1.53 ×10⁷ /M | 57
7 | CN1C(=O)C(=C(/C=C/c2ccccc2)NCCNC(/C=C/c2ccccc2)=C2C(=O)N(C)C(=O)N(C)C2=O)C(=O)N(C)C1=O | 166 | 66 | 5.84 ×10⁵ /M | 100
8 | CN1C(=O)C(=C(/C=C/c2ccccc2)NNC(/C=C/c2ccccc2)=C2C(=O)N(C)C(=O)N(C)C2=O)C(=O)N(C)C1=O | 69 | 200 | 4.82 ×10⁵ /M | 33
9 | COc1ccccc1NC=C1C(=O)N(C)C(=O)N(C)C1=O | 95 | 123 | 5.79 ×10⁵ /M | 53
10 | CN1C(=O)C(=C(NNC(=C2C(=O)N(C)C(=O)N(C)C2=O)c2ccccc2)c2ccccc2)C(=O)N(C)C1=O | 100 | 166 | 1.11 ×10⁶ /M | 66
11 | CN1C(=O)C(=CNCc2ccccn2)C(=O)N(C)C1=O | 75 | 98 | 3.2 ×10⁵ /M | 63
12 | CN1C(=O)C(=CNc2ccccc2N)C(=O)N(C)C1=O | 102 | 166 | 7.06 ×10⁵ /M | 33
13 | CN1C(=O)C(=CNc2ccccc2[N+](=O)[O-])C(=O)N(C)C1=O | 99 | 141 | 1.4 ×10⁵ /M | 51
14 | CN1C(=O)C(=CNCCNC=C2C(=O)N(C)C(=O)N(C)C2=O)C(=O)N(C)C1=O | 71 | 134 | 8.68 ×10⁵ /M | 66
15 | CN1C(=O)C(=CNc2ccccc2O)C(=O)N(C)C1=O | 114 | 95 | 5.76 ×10⁵ /M | 42
